Screening results from PubChem BioAssay.
Only some compounds are listed: those with a hit (about 1.8% of all), similar ones and a draw of the others.
TLR4-MyD88 BLA = inhibitors of human TLR4-MyD88 binding; inhibition, % at 8.4 µM; actives 0.18% (n = 200,000); HeLa CL3-4 TLR4/MyD88 BLA complementation, FRET ratio; AID 861; in the data active = inhibition above about 25%
NOD2 RIPK2 PPI = NOD2-RIPK2 protein interaction inhibition; O43353; actives 0.38% (n = 360,000); inhibition, % at 4.98 µM; AID 624267; CHO BLA complementation NOD2-RIPK2, CCF4 ratio; in the data active = inhibition above about 21%
TLR9-MyD88 block = inhibitors of human TLR9-MyD88 binding; CHO BLA complementation TLR9-MyD88, CCF4 FRET ratio; actives 0.21% (n = 340,000); inhibition, % at 4.98 µM;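 active = inhibition above the mean over all tested compounds plus 3 SD, cut at about 21% in these data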
MC4R barr agon = human MC4R agonism via beta-arrestin; P32245; U2OS MC4R beta-arrestin complementation, luminescence; percent of melanotan II response, DMSO zero; activation, % at 8.9 µM; actives 0.98% (n = 360,000); AID 540308;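 active = activation above a per-plate cutoff, the mean activation of sample wells on that plate plus 3 SD, cut at about 8% in these data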
Target sequence (P32245 whole entry, looked up): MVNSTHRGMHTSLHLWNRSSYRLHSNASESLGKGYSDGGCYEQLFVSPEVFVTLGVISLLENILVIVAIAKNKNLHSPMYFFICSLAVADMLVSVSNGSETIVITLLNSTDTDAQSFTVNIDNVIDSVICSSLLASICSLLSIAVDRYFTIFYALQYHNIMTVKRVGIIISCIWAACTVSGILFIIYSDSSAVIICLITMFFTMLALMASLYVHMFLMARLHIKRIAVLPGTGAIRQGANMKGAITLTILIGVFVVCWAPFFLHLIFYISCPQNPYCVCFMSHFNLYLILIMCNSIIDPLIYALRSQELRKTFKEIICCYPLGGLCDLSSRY
MC4R antagonist = blocks human MC4R cAMP signaling; inhibition, % at 6.5 µM; AID 540295; actives 0.48% (n = 360,000); MC4R-expressing cells, MTII-stimulated cAMP, LANCE TR-FRET;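 active = inhibition above its plate's cutoff, the mean of tested wells on that plate plus 3 SD, cut at about 29% in these data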
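material = U2OS cells stably expressing human melanocortin 4 receptor (MC4R) | also added = Melanotan II challenge | dosing = single nominal compound dose of 6.5 µM | detection = TR-FRET with Eu-cAMP and labeled anti-cAMP, 671 nm | replication = singlicate | timing = compound 30 min, challenge 1 h, detection 1 h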
NOD2-RIPK2 conf = NOD2-RIPK2 interaction inhibition confirmed; shares compounds with NOD2 RIPK2 PPI; CHO cells, NOD2-RIPK2 BLA complementation, CCF4 FRET; inhibition, % at 4.98 µM; actives 70% (n = 1,200);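 active = mean inhibition across replicates above a set limit taken from the earlier primary screen, cut at about 21% in these data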
BLA counter = hits BLA reporter in NOD2-RIPK2 inhibitor counterscreen. actives 57% (n = 1,200). CHO BLA reporter, CCF4 FRET ratio. inhibition, % at 4.98 µM. shares compounds with NOD2 RIPK2 PPI;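 active = mean inhibition above the low-control mean inhibition plus three low-control SD, cut at about 11% in these data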
Large screens that a line does not name were inactive (follow-up assays come after a bar, where shown).

CCc1ccc2c(c1)NC(=O)C2(C)Cc1ccccc1 (centres undefined)	none (no result: TLR4-MyD88 BLA, TLR9-MyD88 block)
Cc1ccc(NC(=O)Cn2sc3nc(C)cc(C)c3c2=O)c(Cl)c1	NOD2 RIPK2 PPI 21 (no result: TLR4-MyD88 BLA) | NOD2-RIPK2 conf inactive | BLA counter inactive
Cc1cc(C)c2c(=O)n(CC(=O)Nc3ccc(Cl)cc3)sc2n1	NOD2 RIPK2 PPI 31 (no result: TLR4-MyD88 BLA) | NOD2-RIPK2 conf 36 | BLA counter inactive
COc1ccc(N2C(=O)CC(Sc3nnnn3-c3ccc(F)cc3)C2=O)cc1 (centres undefined)	NOD2 RIPK2 PPI 41 | NOD2-RIPK2 conf 44 | BLA counter 12
CCCn1c(=S)[nH]c2cc(C(=O)N3CCN(C4CCCCC4)CC3)ccc2c1=O	none (no result: TLR4-MyD88 BLA)
CC(C)CC(C(=O)OCC(=O)Nc1cccc(Cl)c1)N1C(=O)C2CC=CCC2C1=O (centres undefined)	NOD2 RIPK2 PPI 22 | NOD2-RIPK2 conf inactive | BLA counter inactive
COc1ccc2oc(C(=O)OCC(=O)Nc3ccc(NC(C)=O)cc3)c(C)c2c1	none (no result: TLR4-MyD88 BLA)
O=S(=O)(/N=S1\CC=CCN1S(=O)(=O)c1ccccc1)c1ccccc1 (centres undefined)	NOD2 RIPK2 PPI 25 (no result: TLR4-MyD88 BLA) | NOD2-RIPK2 conf inactive | BLA counter inactive
CCCc1[nH]n(-c2ccc(F)cc2)c(=O)c1C=NCC1CCCO1 (centres undefined)	none
O=C(Nc1cccc(-c2cnc3ccccc3n2)c1)c1ccccc1	none
CCOC(=O)c1c(N2C(=O)C3C4C=CC(O4)C3C2=O)sc2c1CCCC2 (centres undefined)	NOD2 RIPK2 PPI 22 | NOD2-RIPK2 conf inactive | BLA counter inactive
CCN1CCN(c2ccc(NC(=O)COc3ccc([N+](=O)[O-])cc3)cc2)CC1	NOD2 RIPK2 PPI 21 (no result: TLR4-MyD88 BLA) | NOD2-RIPK2 conf inactive | BLA counter inactive
CC(C)CC(c1nnnn1C1CCCC1)N1CCC(C(N)=O)CC1 (centres undefined)	none
O=C(NCc1ccc2c(c1)OCO2)c1nc(S(=O)(=O)Cc2ccccc2F)ncc1Cl	NOD2 RIPK2 PPI 79 (no result: TLR4-MyD88 BLA) | NOD2-RIPK2 conf 55 | BLA counter 14
O=C(Cc1ccccc1)Nc1ccc(C(=O)Nc2ccc(O)cc2)cc1	none (no result: TLR4-MyD88 BLA)
COc1ccc(C2c3[nH]c4ccccc4c3CCN2C(=O)Cc2nonc2C)c(F)c1 (centres undefined)	none (no result: TLR4-MyD88 BLA)
Cn1cccc1C(=O)OCC(=O)Nc1sccc1C#N	none (no result: TLR4-MyD88 BLA)
COc1ccc(CC(=O)Nc2ccc(-c3cn4ccc(C)cc4n3)cc2)cc1	NOD2 RIPK2 PPI 23 | NOD2-RIPK2 conf inactive | BLA counter inactive
O=Nc1c(O)n(Cc2ccccc2)c2ccccc12	none (no result: TLR4-MyD88 BLA)
COc1ccccc1Cc1c(C(C)(C)C)nc2cc(C)c(Br)c(C)n12	NOD2 RIPK2 PPI 24 (no result: TLR4-MyD88 BLA, TLR9-MyD88 block, MC4R barr agon, MC4R antagonist) | NOD2-RIPK2 conf inactive | BLA counter 12
COc1ccc(CNC(=O)c2nc(S(=O)(=O)Cc3ccccc3)ncc2Cl)cc1	NOD2 RIPK2 PPI 62 (no result: TLR4-MyD88 BLA) | NOD2-RIPK2 conf 63 | BLA counter 15
COc1ccc(S(=O)(=O)Nc2ccccn2)cc1	none (no result: TLR4-MyD88 BLA)
C=C(CN(C)C)C(=O)c1ccc(OC2OC(COC(C)=O)C(OC(C)=O)C(OC(C)=O)C2OC(C)=O)cc1 (centres undefined)	NOD2 RIPK2 PPI 27 (no result: TLR4-MyD88 BLA) | NOD2-RIPK2 conf 74 | BLA counter 24
C=CC(=O)N1C/C(=C/c2ccccc2)C(=O)/C(=C\c2ccccc2)C1	NOD2 RIPK2 PPI 45 (no result: TLR4-MyD88 BLA) | NOD2-RIPK2 conf 43 | BLA counter inactive
CCOC(=O)c1c(-c2ccco2)csc1NC(=O)COC(=O)c1cnc(C)cn1	none (no result: TLR4-MyD88 BLA)
COc1ccc(Cl)cc1NS(=O)(=O)N1CCOCC1	none (no result: TLR4-MyD88 BLA)
COCCn1nnnc1C(c1cccs1)N1CCN(c2nc3ccccc3s2)CC1 (centres undefined)	none
O=C(CN1CCOCC1)NN=C1CCCCCCCCCCC1	none
COCCNC(=O)C1(C)CCCN(CCC(=O)c2ccc(Br)cc2)C1 (centres undefined)	none (no result: TLR4-MyD88 BLA, TLR9-MyD88 block)
Cc1c(C(=O)Nc2nnc(C3CC3)s2)oc2ccccc12	none (no result: TLR4-MyD88 BLA)
Cc1cc(C(=O)N(C)CC(=O)Nc2ccc(F)c(F)c2F)no1	none (no result: TLR4-MyD88 BLA)
COc1ccccc1CNC(=O)[C@H](Cc1c[nH]c2ccccc12)NC(=O)[C@@H]1Cc2ccccc2CN1	none (no result: TLR4-MyD88 BLA)
Cc1[nH]n(-c2ccc(F)cc2)c(=O)c1C=Nc1ccc(S(=O)(=O)N(C)C)cc1	none
O=C(NCc1ccc2c(c1)OCO2)c1ccccc1Cl	none (no result: TLR4-MyD88 BLA)
Clc1nssc1=Nc1nncs1	NOD2 RIPK2 PPI 27 (no result: TLR4-MyD88 BLA) | NOD2-RIPK2 conf 29 | BLA counter inactive
Cc1ccc2nc(N3CCN(C=O)CC3)nc(-c3ccccc3)c2c1	NOD2 RIPK2 PPI 26 | NOD2-RIPK2 conf 29 | BLA counter 38
CCOc1c(Br)cc(Br)cc1/C=C1\SC(N)=NC1=O	NOD2 RIPK2 PPI 32 (no result: TLR4-MyD88 BLA) | NOD2-RIPK2 conf inactive | BLA counter inactive
CSc1nnc(SCC#N)s1	none (no result: TLR4-MyD88 BLA, TLR9-MyD88 block)
NC(Cc1ccc(C(F)(F)F)cc1)c1csc(NC(=O)Nc2ccccc2Oc2ccccc2)n1 (centres undefined)	none (no result: TLR4-MyD88 BLA, TLR9-MyD88 block)
O=C(NC1CCCCC1)c1cnn2c(C(F)(F)F)cc(-c3ccco3)nc12	NOD2 RIPK2 PPI 24 | NOD2-RIPK2 conf inactive | BLA counter inactive
COc1ccc(N2CCN(CC(=O)Nc3ccc(C)cc3Br)CC2)cc1	NOD2 RIPK2 PPI 26 (no result: TLR4-MyD88 BLA) | NOD2-RIPK2 conf inactive | BLA counter inactive
CC(=O)Nc1cccc(S(C)(=O)=O)c1	NOD2 RIPK2 PPI 21 | NOD2-RIPK2 conf inactive | BLA counter inactive
Clc1ccc(CNCc2cccs2)cc1Cl	none
O=c1ccc2cc(O)c(O)cc2o1	NOD2 RIPK2 PPI 23 | NOD2-RIPK2 conf 23 | BLA counter 37
C=CCNC(=S)N/N=C/c1ccc(-c2cc(Cl)ccc2Cl)o1	none
CCOc1cc(/C=C2\SC(N)=NC2=O)ccc1O	none (no result: TLR4-MyD88 BLA)
O=C(NCc1ccc2c(c1)OCO2)c1nc(S(=O)(=O)Cc2ccccc2)ncc1Cl	NOD2 RIPK2 PPI 36 (no result: TLR4-MyD88 BLA) | NOD2-RIPK2 conf 29 | BLA counter inactive
CC(C)(C=O)C1=CC(=O)c2ccccc2C1=O	NOD2 RIPK2 PPI 23 | NOD2-RIPK2 conf 86 | BLA counter inactive
COc1ccc(-c2[nH]ncc2CNC(C)c2cn(C)nc2C)c(F)c1 (centres undefined)	none
CCOC(=O)C(=CNc1cc(C(F)(F)F)ccc1N1CCOCC1)C(=O)OCC	none (no result: TLR4-MyD88 BLA)
COc1ccc(Br)cc1C(=O)N/N=C/c1ccc([N+](=O)[O-])cc1	none
O=C(CN1C(=O)c2ccccc2S1(=O)=O)NCCSCc1cccc(Cl)c1	NOD2 RIPK2 PPI 29 (no result: TLR4-MyD88 BLA) | NOD2-RIPK2 conf inactive | BLA counter inactive
